Laboratory results published in ChEMBL document CHEMBL1148330, “Synthesis and biological evaluation of 14-alkoxymorphinans. 21. Novel 4-alkoxy and 14-phenylpropoxy derivatives of the mu opioid receptor antagonist cyprodime” (J Med Chem, 2004).

Legend:
[1] = system: Mus musculus; experiment: Effective dose (sc) required for antinociceptive potency in vivo in the hotplate (HP) test in mice; assay type: functional
[2] = system: Mus musculus; experiment: Effective dose (sc) required for antinociceptive potency in vivo in the paraphenylquinone writhing (PPQ) test in mice; assay type: functional
[3] = molecular target: T1, Kappa-type opioid receptor (Homo sapiens, UniProt P41145); experiment: Concentration necessary to produce 50% of the Emax value, i.e. to stimulate [35S]GTP-gamma-S, binding to recombinant human Opioid receptor kappa 1 expressed in CHO cells; assay type: functional, cell-based
T1 sequence (P41145 whole entry): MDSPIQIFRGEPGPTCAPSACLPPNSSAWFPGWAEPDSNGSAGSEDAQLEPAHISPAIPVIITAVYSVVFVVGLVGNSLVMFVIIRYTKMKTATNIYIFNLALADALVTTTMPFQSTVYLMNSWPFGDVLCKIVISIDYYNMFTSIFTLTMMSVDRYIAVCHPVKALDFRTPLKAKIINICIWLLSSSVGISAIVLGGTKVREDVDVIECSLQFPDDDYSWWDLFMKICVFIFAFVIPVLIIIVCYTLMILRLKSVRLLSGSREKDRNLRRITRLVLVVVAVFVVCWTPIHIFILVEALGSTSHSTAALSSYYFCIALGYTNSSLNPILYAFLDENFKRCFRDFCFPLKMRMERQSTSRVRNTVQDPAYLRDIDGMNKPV
Summary of the method: (§1)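 Membranes from CHO cells stably expressing human µ, δ or κ opioid receptor, incubated with varying concentrations of compound in a [35S]GTPγS binding assay. Emax is % maximal stimulation of [35S]GTPγS binding. EC50 is the concentration giving 50% of the Emax value. Mean ± SEM.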

[4] = species on record: Rattus norvegicus; experiment: Selectivity ratio of binding affinities between kappa opioid receptors and mu opioid receptors in rat brain membranes; assay type: cell membranes
Summary of the method: (§2)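 Competitive radioligand binding in rat brain membranes: [3H]DAMGO (µ), [3H][Ile5,6]deltorphin II (δ), [3H]U69,593 (κ). Ki reported as mean ± SEM. Selectivity ratios are Ki δ/Ki µ and Ki κ/Ki µ.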

[5] = molecular target: T2, Mu-type opioid receptor (Homo sapiens, UniProt P35372); experiment: Percent maximal stimulation of [35S]GTP-gamma-S, binding to recombinant human Opioid receptor mu 1 expressed in CHO cells; assay type: functional, cell-based; summary of the method: as §1
T2 sequence (P35372 whole entry): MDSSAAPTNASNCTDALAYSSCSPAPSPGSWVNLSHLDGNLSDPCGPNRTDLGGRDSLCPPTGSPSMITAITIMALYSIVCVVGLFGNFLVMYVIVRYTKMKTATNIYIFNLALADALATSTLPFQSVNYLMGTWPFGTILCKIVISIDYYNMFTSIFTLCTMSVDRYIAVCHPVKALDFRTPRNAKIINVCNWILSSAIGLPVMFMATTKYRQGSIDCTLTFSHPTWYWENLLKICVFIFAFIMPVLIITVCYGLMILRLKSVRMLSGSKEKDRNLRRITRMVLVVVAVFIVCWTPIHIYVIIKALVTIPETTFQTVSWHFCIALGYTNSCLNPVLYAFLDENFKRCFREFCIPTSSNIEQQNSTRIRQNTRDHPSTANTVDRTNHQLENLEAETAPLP

[6] = molecular target: T3, Delta-type opioid receptor (Homo sapiens, UniProt P41143); experiment: Concentration necessary to produce 50% of the Emax value, i.e. to stimulate [35S]GTP-gamma-S, binding to recombinant human opioid receptor delta 1 expressed in CHO cells; assay type: functional, cell-based; summary of the method: as §1
T3 sequence (P41143 whole entry): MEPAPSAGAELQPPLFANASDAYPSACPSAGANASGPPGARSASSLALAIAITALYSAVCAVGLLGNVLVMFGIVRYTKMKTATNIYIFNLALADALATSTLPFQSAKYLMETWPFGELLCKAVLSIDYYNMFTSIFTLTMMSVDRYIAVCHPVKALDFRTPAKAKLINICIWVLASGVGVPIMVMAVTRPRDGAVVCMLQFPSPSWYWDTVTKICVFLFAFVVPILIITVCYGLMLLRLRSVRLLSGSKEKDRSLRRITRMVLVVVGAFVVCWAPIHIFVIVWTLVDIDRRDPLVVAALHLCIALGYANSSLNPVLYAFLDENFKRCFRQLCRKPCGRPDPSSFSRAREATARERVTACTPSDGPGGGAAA

[7] = molecular target: T2, Mu-type opioid receptor; experiment: Concentration necessary to produce 50% of the Emax value, i.e. to stimulate [35S]GTP-gamma-S, binding to recombinant human Opioid receptor mu 1 expressed in CHO cells; assay type: functional, cell-based; summary of the method: as §1
[8] = molecular target: Opioid receptors; mu & delta (Rattus norvegicus) (UniProt P33533+P33535); experiment: Selectivity ratio of binding affinities between delta opioid receptors and mu opioid receptors in rat brain membranes; assay type: cell membranes; summary of the method: as §2
Sequence of Opioid receptors; mu & delta (Rattus norvegicus) (P33533 whole entry, looked up): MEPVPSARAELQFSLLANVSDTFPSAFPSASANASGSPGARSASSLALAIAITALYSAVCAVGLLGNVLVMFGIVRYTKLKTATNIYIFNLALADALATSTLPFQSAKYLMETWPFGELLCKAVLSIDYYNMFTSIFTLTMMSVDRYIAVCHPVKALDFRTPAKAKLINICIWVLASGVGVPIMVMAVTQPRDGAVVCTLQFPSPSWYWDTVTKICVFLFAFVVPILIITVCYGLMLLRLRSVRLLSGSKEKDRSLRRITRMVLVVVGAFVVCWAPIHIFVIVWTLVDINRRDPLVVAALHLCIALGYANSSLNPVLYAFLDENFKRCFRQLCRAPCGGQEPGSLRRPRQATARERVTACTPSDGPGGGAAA
Sequence of Opioid receptors; mu & delta (Rattus norvegicus) (P33535 whole entry, looked up): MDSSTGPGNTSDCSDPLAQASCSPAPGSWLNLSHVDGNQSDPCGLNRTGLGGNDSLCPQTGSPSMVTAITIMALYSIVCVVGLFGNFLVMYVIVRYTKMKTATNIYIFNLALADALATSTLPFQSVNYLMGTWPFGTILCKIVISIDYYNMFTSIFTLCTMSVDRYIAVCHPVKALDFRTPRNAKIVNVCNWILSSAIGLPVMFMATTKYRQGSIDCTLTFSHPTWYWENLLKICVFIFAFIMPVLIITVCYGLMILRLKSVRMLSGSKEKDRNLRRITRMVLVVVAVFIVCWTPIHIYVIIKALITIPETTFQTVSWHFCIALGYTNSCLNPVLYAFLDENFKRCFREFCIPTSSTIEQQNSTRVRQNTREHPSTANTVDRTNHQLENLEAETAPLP

[9] = molecular target: T3, Delta-type opioid receptor; experiment: Percent maximal stimulation of [35S]GTP-gamma-S, binding to recombinant human opioid receptor delta 1 expressed in CHO cells; assay type: functional, cell-based; summary of the method: as §1
[10] = system: Mus musculus; experiment: Effective dose (sc) required for antinociceptive potency in vivo in the tail-flick (TF) test in mice; assay type: functional
[11] = molecular target: T1, Kappa-type opioid receptor; experiment: Antagonistic activity against recombinant human Opioid receptor kappa 1 expressed in CHO cells when incubated with U69,593; assay type: functional, cell-based
Summary of the method: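 Membranes from CHO cells stably expressing the human κ opioid receptor, incubated with the agonist U69,593 in the presence of varying concentrations of compound. Antagonist Ke values reported as mean ± SEM.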

[12] = molecular target: Mu-type opioid receptor (Rattus norvegicus, UniProt P33535); experiment: Binding affinity determined by displacing [3H]DAMGO from Opioid receptor mu 1 in rat brain membranes; assay type: cell membranes; summary of the method: as §2
Sequence of Mu-type opioid receptor (Rattus norvegicus, UniProt P33535) (P33535 whole entry): as the sequence (P33535 whole entry, looked up) above

[13] = molecular target: Kappa-type opioid receptor (Rattus norvegicus, UniProt P34975); experiment: Binding affinity determined by displacing [3H]U69,593 from Opioid receptor kappa 1 in rat brain membranes; assay type: cell membranes; summary of the method: as §2
Sequence of Kappa-type opioid receptor (Rattus norvegicus, UniProt P34975) (P34975 whole entry): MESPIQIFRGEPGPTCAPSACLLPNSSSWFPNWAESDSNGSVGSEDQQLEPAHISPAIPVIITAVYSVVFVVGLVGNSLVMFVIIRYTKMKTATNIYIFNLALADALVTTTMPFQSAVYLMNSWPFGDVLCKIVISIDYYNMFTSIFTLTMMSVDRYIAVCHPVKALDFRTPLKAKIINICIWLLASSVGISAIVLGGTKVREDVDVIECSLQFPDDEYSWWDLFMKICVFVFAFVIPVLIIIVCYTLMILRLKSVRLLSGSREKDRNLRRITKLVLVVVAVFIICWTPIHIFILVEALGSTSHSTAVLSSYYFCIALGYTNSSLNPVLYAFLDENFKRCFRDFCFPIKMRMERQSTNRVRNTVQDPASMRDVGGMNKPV

[14] = molecular target: T2, Mu-type opioid receptor; conditions: CHO
[15] = molecular target: T1, Kappa-type opioid receptor; experiment: Percent maximal stimulation of [35S]GTP-gamma-S, binding to recombinant human Opioid receptor kappa 1 expressed in CHO cells; assay type: functional, cell-based; summary of the method: as §1

COc1cccc2c1[C@]13CCN(CC4CC4)[C@H](C2)[C@]1(OCCCc1ccccc1)CCC(=O)C3
ED50 [1]: 0.3 mg/kg | ED50 [2]: 0.06 mg/kg | EC50 [3]: > 10 µM | Selectivity ratio [4]: 22 | Emax [5]: 35% | EC50 [6]: 0.0206 µM | EC50 [7]: 0.00197 µM | Selectivity ratio [8]: 50 | Emax [9]: 22% | ED50 [10]: 0.28 mg/kg | Ke [11]: 2.52 nM | Ki [12]: 0.34 µM | Ki [13]: 7.36 µM

CCCCOc1cccc2c1[C@]13CCN(CC4CC4)[C@H](C2)[C@]1(OC)CCC(=O)C3
Ke [14]: 11.1 nM | EC50 [3]: > 10 µM | Selectivity ratio [4]: 19 | EC50 [6]: 1.61 µM | EC50 [7]: > 10 µM | Selectivity ratio [8]: 55 | Emax [9]: 22% | Ke [11]: 120 nM | Ki [12]: 13.8 µM | Ki [13]: 261 µM

CO[C@@]12CCC(=O)[C@]3(C)Oc4c(O)ccc5c4[C@@]31CCN(C)[C@@H]2C5
ED50 [1]: 0.03 mg/kg | ED50 [2]: 0.009 mg/kg | ED50 [10]: 0.03 mg/kg

O=C1CC[C@@]2(OCCCc3ccccc3)[C@H]3Cc4cccc(O)c4[C@@]2(CCN3CC2CC2)C1
ED50 [1]: 0.04 mg/kg | ED50 [2]: 0.0014 mg/kg | EC50 [3]: 0.00451 µM | Selectivity ratio [4]: 15 | Emax [5]: 35% | EC50 [6]: 0.00791 µM | EC50 [7]: 0.00347 µM | Selectivity ratio [8]: 13 | Emax [9]: 49% | ED50 [10]: 0.05 mg/kg | Emax [15]: 45.8% | Ki [12]: 0.4 µM | Ki [13]: 5.84 µM

CCCCCCOc1cccc2c1[C@]13CCN(CC4CC4)[C@H](C2)[C@]1(OC)CCC(=O)C3
Selectivity ratio [4]: 9.8 | Selectivity ratio [8]: 26 | Ki [12]: 44.9 µM | Ki [13]: 441 µM

CCCCOc1cccc2c1[C@]13CCN(CC4CC4)[C@H](C2)[C@]1(OCCCc1ccccc1)CCC(=O)C3
Selectivity ratio [4]: 10 | Selectivity ratio [8]: 16 | Ki [12]: 14.9 µM | Ki [13]: 150 µM

COc1cccc2c1[C@]13CCN(CC4CC4)[C@H](C2)[C@]1(OC)CCC(=O)C3 [CYPRODIME]
Ke [14]: 12.4 nM | EC50 [3]: 0.117 µM | Selectivity ratio [4]: 10 | Emax [5]: 33% | EC50 [6]: 1.1 µM | Selectivity ratio [8]: 39 | Emax [9]: 18% | Ke [11]: 26.1 nM | Emax [15]: 18.8% | Ki [12]: 10.6 µM | Ki [13]: 109 µM

O=C1CC[C@@]2(OCCCc3ccccc3)[C@H]3Cc4cccc5c4[C@@]2(CCN3CC2CC2)C1O5 (some centres undefined)
ED50 [1]: 0.68 mg/kg | ED50 [2]: 0.0094 mg/kg | EC50 [3]: > 10 µM | Selectivity ratio [4]: 27 | Emax [5]: 43% | EC50 [6]: 0.0868 µM | EC50 [7]: 0.0098 µM | Selectivity ratio [8]: 55 | Emax [9]: 17% | ED50 [10]: 0.187 mg/kg | Ke [11]: 8.54 nM | Ki [12]: 0.84 µM | Ki [13]: 22.8 µM

CO[C@@]12CCC(=O)C[C@@]13CCN(CC1CC1)[C@@H]2Cc1cccc(OCCCc2ccccc2)c13
Selectivity ratio [4]: 4.8 | Selectivity ratio [8]: 33 | Ki [12]: 43.3 µM | Ki [13]: 208 µM

CO[C@@]12CCC(=O)C[C@@]13CCN(CC1CC1)[C@@H]2Cc1cccc(OCc2ccccc2)c13
Selectivity ratio [4]: 4.9 | Selectivity ratio [8]: 18 | Ki [12]: 11.6 µM | Ki [13]: 56.8 µM
